Calls of active or inactive are those of the source. No cut-off for these calls is given here.
Experiments:
[1] = system: Mus musculus; test: Anticonvulsant activity in albino CF1 mouse assessed as protection against maximal electroshock-induced seizures at 100 mg/kg, ip after 0.5 hrs; type: functional, organism-based; design: dose 100 mg/kg
Procedure, shortened: (§1)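 Mice dosed ip at 30, 100 or 300 mg/kg, then tested 0.5 h and 4 h after administration in the MES or scMet test. Protection was recorded as animals protected over animals tested. Neurotoxicity was recorded as motor impairment or sedation, as animals affected over animals tested.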

[2] = system: Mus musculus; test: Neurotoxicity in albino CF1 mouse assessed as minimal motor impairment at 300 mg/kg, ip after 0.5 hrs by rotarod test; type: toxicity, organism-based; design: dose 300 mg/kg, route intraperitoneal; conditions: in vivo; procedure, shortened: as §1
[3] = Neurotoxicity in po dosed Sprague-Dawley albino rat assessed as minimal motor impairment by rotarod test; type: toxicity, organism-based; conditions: in vivo
Procedure, shortened: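 Rats dosed orally; 4 rats per time point after dosing. Neurotoxicity was scored as motor impairment or sedation and reported as number of animals affected over number tested.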

[4] = system: Mus musculus; test: Neurotoxicity in albino CF1 mouse assessed as minimal motor impairment at 300 mg/kg, ip after 4 hrs by rotarod test; type: toxicity, organism-based; design: dose 300 mg/kg, route intraperitoneal; conditions: in vivo; procedure, shortened: as §1
[5] = system: Mus musculus; test: Anticonvulsant activity in albino CF1 mouse assessed as protection against maximal electroshock-induced seizures at 300 mg/kg, ip after 0.5 hrs; type: functional, organism-based; design: dose 300 mg/kg; procedure, shortened: as §1
[6] = system: Rattus norvegicus; test: Anticonvulsant activity in Sprague-Dawley albino rat assessed as protection against maximal electroshock-induced seizures at 30 mg/kg, po after 4 hrs; type: functional, organism-based; design: dose 30 mg/kg
Procedure, shortened: (§2)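 Rats dosed orally. Anti-MES protection was scored as animals protected over animals tested at each time after dosing. Neurotoxicity was scored as motor impairment or sedation, as animals affected over animals tested.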

[7] = Neurotoxicity in ip dosed albino CF1 mouse assessed as minimal motor impairment by rotarod test; type: toxicity, organism-based; conditions: in vivo
Procedure, shortened: (§3)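 Quantitative testing: rats dosed orally or ip in MES and scMet tests, and mice dosed ip, including the 6 Hz (32 mA) psychomotor seizure test. ED50 and TD50 were reported in mg/kg with ranges in parentheses. Protective index was calculated as TD50/ED50.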

[8] = system: Mus musculus; test: Anticonvulsant activity in albino CF1 mouse assessed as protection against maximal electroshock-induced seizures at 10 mg/kg, ip after 0.5 hrs; type: functional, organism-based; design: dose 10 mg/kg
[9] = system: Rattus norvegicus; test: Anticonvulsant activity in ip dosed Sprague-Dawley albino rat assessed as protection against pilocarpine-induced status epilepticus after 0.5 hrs; type: functional
Procedure, shortened: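 Pilocarpine status epilepticus model in rats. Number and severity of convulsive seizures were observed behaviourally.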

[10] = system: Rattus norvegicus; test: Protective index, ratio of TD50 for po dosed Sprague-Dawley albino rat by rotarod test to ED50 for po dosed Sprague-Dawley albino rat by maximal electroshock seizures test; type: functional
Procedure, shortened: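 Protective index calculated as TD50/ED50, with TD50 and ED50 taken from the same species and dosing route.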

[11] = system: Rattus norvegicus; test: Neurotoxicity in Sprague-Dawley albino rat assessed as minimal motor impairment at 30 mg/kg, po by rotarod test; type: toxicity, organism-based; design: dose 30 mg/kg, route oral; conditions: in vivo; procedure, shortened: as §2
[12] = system: Mus musculus; test: Neurotoxicity in albino CF1 mouse assessed as minimal motor impairment at 30 mg/kg, ip after 4 hrs by rotarod test; type: toxicity, organism-based; design: dose 30 mg/kg, route intraperitoneal; conditions: in vivo; procedure, shortened: as §1
[13] = system: Mus musculus; test: Neurotoxicity in albino CF1 mouse assessed as minimal motor impairment at 100 mg/kg, ip after 4 hrs by rotarod test; type: toxicity, organism-based; design: dose 100 mg/kg, route intraperitoneal; conditions: in vivo; procedure, shortened: as §1
[14] = system: Mus musculus; test: Anticonvulsant activity in albino CF1 mouse assessed as protection against maximal electroshock-induced seizures at 3 mg/kg, ip after 0.5 hrs; type: functional, organism-based; design: dose 3 mg/kg
[15] = system: Mus musculus; test: Anticonvulsant activity in albino CF1 mouse assessed as protection against subcutaneous metrazol-induced seizures at 30 mg/kg, ip after 0.5 hrs; type: functional, organism-based; design: dose 30 mg/kg; procedure, shortened: as §1
[16] = system: Mus musculus; test: Anticonvulsant activity in albino CF1 mouse assessed as protection against subcutaneous metrazol-induced seizures at 100 mg/kg, ip after 4 hrs; type: functional, organism-based; design: dose 100 mg/kg; procedure, shortened: as §1
[17] = system: Mus musculus; test: Neurotoxicity in albino CF1 mouse assessed as minimal motor impairment at 30 mg/kg, ip after 0.5 hrs by rotarod test; type: toxicity, organism-based; design: dose 30 mg/kg, route intraperitoneal; conditions: in vivo; procedure, shortened: as §1
[18] = system: Mus musculus; test: Anticonvulsant activity in albino CF1 mouse assessed as protection against subcutaneous metrazol-induced seizures at 300 mg/kg, ip after 0.5 hrs; type: functional, organism-based; design: dose 300 mg/kg; procedure, shortened: as §1
[19] = system: Mus musculus; test: Neurotoxicity in albino CF1 mouse assessed as minimal motor impairment at 10 mg/kg, ip after 0.5 hrs by rotarod test; type: toxicity, organism-based; design: dose 10 mg/kg, route intraperitoneal; conditions: in vivo
[20] = system: Rattus norvegicus; test: Anticonvulsant activity in po dosed Sprague-Dawley albino rat assessed as protection against maximal electroshock-induced seizures; type: functional; procedure, shortened: as §3
[21] = system: Rattus norvegicus; test: Anticonvulsant activity in Sprague-Dawley albino rat assessed as protection against maximal electroshock-induced seizures at 30 mg/kg, po after 30 mins; type: functional, organism-based; design: dose 30 mg/kg; procedure, shortened: as §2
[22] = system: Mus musculus; test: Neurotoxicity in albino CF1 mouse assessed as minimal motor impairment at 3 mg/kg, ip after 0.5 hrs by rotarod test; type: toxicity, organism-based; design: dose 3 mg/kg, route intraperitoneal; conditions: in vivo
[23] = system: Rattus norvegicus; test: Neurotoxicity in pilocarpine-induced status epilepticus Sprague-Dawley albino rat model assessed as minimal motor impairment at 200 mg/kg, ip after 0.5 hrs by rotarod test; type: toxicity, organism-based; design: dose 200 mg/kg, route intraperitoneal; conditions: in vivo
Procedure, shortened: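 Rat pilocarpine status epilepticus model: test carbamate given at 0 or 30 min after the first observed Racine stage 3 motor seizure, which marks SE onset. Neurotoxicity was scored within the same model.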

[24] = system: Mus musculus; test: Anticonvulsant activity in albino CF1 mouse assessed as protection against maximal electroshock-induced seizures at 30 mg/kg, ip after 4 hrs; type: functional, organism-based; design: dose 30 mg/kg; procedure, shortened: as §1
[25] = system: Mus musculus; test: Anticonvulsant activity in albino CF1 mouse assessed as protection against maximal electroshock-induced seizures at 100 mg/kg, ip after 4 hrs; type: functional, organism-based; design: dose 100 mg/kg; procedure, shortened: as §1
[26] = system: Mus musculus; test: Anticonvulsant activity in albino CF1 mouse assessed as protection against maximal electroshock-induced seizures at 300 mg/kg, ip after 4 hrs; type: functional, organism-based; design: dose 300 mg/kg; procedure, shortened: as §1
[27] = system: Mus musculus; test: Anticonvulsant activity in albino CF1 mouse assessed as protection against maximal electroshock-induced seizures at 30 mg/kg, ip after 0.5 hrs; type: functional, organism-based; design: dose 30 mg/kg; procedure, shortened: as §1
[28] = system: Mus musculus; test: Anticonvulsant activity in albino CF1 mouse assessed as protection against subcutaneous metrazol-induced seizures at 300 mg/kg, ip after 4 hrs; type: functional, organism-based; design: dose 300 mg/kg; procedure, shortened: as §1
[29] = system: Mus musculus; test: Anticonvulsant activity in albino CF1 mouse assessed as protection against subcutaneous metrazol-induced seizures at 30 mg/kg, ip after 4 hrs; type: functional, organism-based; design: dose 30 mg/kg; procedure, shortened: as §1
[30] = system: Rattus norvegicus; test: Anticonvulsant activity in Sprague-Dawley albino rat assessed as protection against maximal electroshock-induced seizures at 30 mg/kg, po after 1 hr; type: functional, organism-based; design: dose 30 mg/kg; procedure, shortened: as §2
[31] = system: Mus musculus; test: Anticonvulsant activity in ip dosed albino CF1 mouse assessed as protection against maximal electroshock-induced seizures; type: functional; procedure, shortened: as §3
[32] = system: Rattus norvegicus; test: Anticonvulsant activity in Sprague-Dawley albino rat assessed as protection against maximal electroshock-induced seizures at 30 mg/kg, po after 15 mins; type: functional, organism-based; design: dose 30 mg/kg; procedure, shortened: as §2

NC(=O)OCCc1ccccc1 [PHENYLETHYL CARBAMATE]
Activity [1]: Active | Activity [2]: Toxic | TD50 [3]: < 400 mg/kg | Activity [4]: Non-toxic | Activity [5]: Active | Activity [6]: inactive | TD50 [7]: 114 mg/kg | Activity [8]: inactive | ED50 [9]: 105 mg/kg | ED97 [9]: 221 mg/kg | Ratio TD50/ED50 [10]: <25 | Activity [11]: Non-toxic | Activity [12]: Non-toxic | Activity [13]: Non-toxic | Activity [14]: inactive | Activity [15]: inactive | Activity [16]: inactive | Activity [17]: Non-toxic | Activity [18]: Active | Activity [19]: Non-toxic | ED50 [20]: 16 mg/kg | Activity [21]: Active | Activity [22]: Non-toxic | Activity [23]: Toxic | Activity [24]: inactive | Activity [25]: inactive | Activity [26]: Active | Activity [27]: Active | Activity [28]: inactive | Activity [29]: inactive | Activity [30]: Active | ED50 [31]: 18 mg/kg | Activity [32]: Active

From ChEMBL document CHEMBL2086252, “Syntheses and evaluation of anticonvulsant activity of novel branched alkyl carbamates” (J Med Chem, 2012)
